Screens from PubChem BioAssay.
The full list was thinned out, with hits kept by preference.
UPR XBP1 act: activators of adaptive arm of unfolded protein response (XBP1); activation, % at 20 µM; CHO-XBP1 luciferase reporter, IRE1-XBP1 UPR activation, luminescence; percent of tunicamycin response, DMSO as zero; 330,000 tested, 0.33% active;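 active means versus positive control, 20 µM dose yields 30% or more activation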;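 further: 100% = tunicamycin at 10 µg/mL and 0% = DMSO only wells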
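assay system = CHO-XBP1 luciferase reporter cells | amount = 1000 cells/well | buffer or medium = F12 plus 10% FBS | compound dosing = single point, 20 µM final compound, 1% DMSO | incubation = 16-18 h cell attachment at 37 °C, then 6 h compound exposure | detection = Steady-Glo luminescence read | controls = tunicamycin 10 µg/mL and vehicle-only wells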
H9c2 protect: protects H9c2 cardiomyocytes from peroxide injury; H2O2 injury protection, ATPLite, 2 h; protection from H2O2 cell death, % at 20 µM; 360,000 tested, 0.63% active;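 active means compounds giving at least 50% protection of heart cells from peroxide-induced death in the single-dose screen, raw or plate-pattern-corrected value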;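 further: 0% = DMSO wells with peroxide and 100% = DMSO wells without peroxide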
CHOP inhibitor: blocks CHOP induction under ER stress. CHO-K1 CHOP-promoter luciferase, tunicamycin-induced, 15-18 h. inhibition, % at 10 µM. 220,000 tested, 3.8% active. AID 2732;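 active means compounds that reduced the stress-induced luciferase reporter signal by more than about 70% of percent inhibition, limit read from the data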;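 further: 0% = tunicamycin plus vehicle and 100% = wells without tunicamycin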
UPR CHOP act: apoptotic UPR (CHOP) activation. CHO-CHOP luciferase reporter, luminescence; percent of tunicamycin response over DMSO baseline. activation, % at 10 µM. 330,000 tested, 0.34% active. AID 449763;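 active means at 10 µM dose, activation of 40% or more, normalized to positive control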;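 further: 100% = tunicamycin at 10 µg/mL and 0% = DMSO alone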
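Test system: CHO-CHOP cells, stable luciferase reporter of PERK-eIF2a-CHOP signalling | Quantity: 500 CHO-CHOP cells per well | Buffer or medium: F12 plus 10% serum | Compound dosing: 10 µM single point, 0.5% DMSO | Schedule: 6 h compound treatment, 37 °C | Signal: Luciferase luminescence | Control set: Tunicamycin high control, DMSO low control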
hiPSC survival: hiPSC single-cell survival enhancement | ATPlite luminescence; 100% = ROCK inhibitor wells, 0% = DMSO | survival enhancement, % at 20 µM | 360,000 tested, 0.044% active | AID 602274; in the data active means survival enhancement above about 18%;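 further: cells exposed to compounds for 16 hours before the ATP read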
Numbers without * were called inactive; / = no result shown.

SMILES | UPR XBP1 act | H9c2 protect | CHOP inhibitor | UPR CHOP act | hiPSC survival
CCCCCCn1c(=O)n2n(c1=O)C[C@]1(OC(=O)NCc3ccco3)CN(S(=O)(=O)c3ccc(C)cc3)C[C@]1(O)C2 | / | -6.0 | / | / | 0.6
CC1CCN(C(=O)COC(=O)c2n[nH]c(=O)c3ccccc23)CC1 | -0.5 | 61.5* | / | 0.3 | 0.1
Cc1ccccc1C1=NC(C(F)(F)F)(C(F)(F)F)c2c(n(C)c(=O)n(C)c2=O)N1 | 6.0 | -4.7 | -1.0 | -0.8 | 2.1
CO/N=C/c1ccc(N2CCN(C(=O)c3ccc(C)cc3)CC2)c([N+](=O)[O-])c1 | 1.4 | -7.1 | 72.5* | -0.5 | -1.9
COc1cc(/C=N/NC(=O)c2ccncc2)ccc1OCC(=O)Nc1ccc(C)c(C)c1 | -1.4 | 52.0* | / | 6.7 | 1.5
COc1ccc([C@H]2CC(=O)C[C@@H](CCn3cccn3)O2)cc1 | / | / | / | / | 0.1
CC(C)NS(=O)(=O)c1ccc2c3c(cccc13)CC2 | -3.5 | -7.3 | 15.6 | 0.0 | 0.6
Cc1ccc(S(=O)(=O)N2CCCCC2)cc1C(=O)N(CCc1ccccc1)Cc1ccccc1 | -1.9 | -5.2 | / | 1.5 | -0.5
COCCn1c(SCC(=O)Nc2c(C)n(C)n(-c3ccccc3)c2=O)nnc1-c1ccncc1 | -2.1 | 1.6 | / | -0.9 | -0.6
CN1OC[C@@H]2CN(S(=O)(=O)c3ccccc3)[C@H](c3ccccc3Br)C[C@@H]21 | / | 1.1 | / | / | -1.8
CCOC(=O)c1[nH]c(CSc2nnc(-c3ccc(OC)cc3)o2)c(C(=O)OCC)c1C | -2.1 | 7.3 | 70.1* | 11.1 | 0.8
C=CCN=C1NN=C(c2cc(C)n(CC=C)c2C)CS1 | -6.8 | -26.1 | 92.7* | -10.5 | -5.0
O=C(N/N=C/c1c(O)ccc2ccccc12)C(=O)N1CCCC1 | / | 52.2* | / | / | -1.0
C#CCOCCOCCOCCNc1nc(N2CCN(C(=O)CCCCCCCCCCNC(=O)[C@H]([C@@H](C)CC)n3cc(CCCCCN)nn3)CC2)nc(N2CCN(C(=O)CCCCCCCCCCNC(=O)[C@@H]([C@H](C)CC)n3cc(CCCCCN)nn3)CC2)n1 | 32.0* | / | / | 8.6 | /
CSCCC(NC(=O)C12CC3CC(CC(C3)C1)C2)C(=O)OCC(=O)c1ccc(Cl)cc1 (stereo not given) | 2.3 | -7.1 | 74.8* | -1.8 | -2.1
Cc1sc2ncn3ncnc3c2c1C | 2.5 | -5.8 | 89.6* | -0.4 | 0.3
O=C(Nc1ccc(C(=O)N2CCCCC2)cc1)C1CC1 | / | 6.0 | / | / | -1.9
CCN=C1S/C(=C\c2cn(C(C)=O)nc2-c2ccccc2)C(=O)N1CC | 10.3 | 3.9 | 71.3* | 2.9 | -0.2
COc1cccc(C=NN(C)c2c([N+](=O)[O-])cc(C(F)(F)F)cc2[N+](=O)[O-])c1O | / | -6.8 | / | / | -0.4
COc1ccc(N2CCc3c(C)nc(SC)nc32)cc1 | 9.1 | -7.4 | 11.1 | -1.4 | -1.1
O=C(NC1CCCCC1)C(c1cccs1)N(C(=O)Cc1c[nH]c2ccccc12)c1ccc(F)cc1 (stereo not given) | 5.6 | -2.8 | 91.0* | -1.4 | 5.7
COc1ccc(C(CNC(=O)C2CCN(S(=O)(=O)c3ccc(F)cc3)CC2)N(C)C)cc1 (stereo not given) | 1.6 | 1.4 | / | 0.9 | 0.7
Cn1c2ccccc2c2cnn(CC(=O)Nc3ccc(F)cc3F)c(=O)c21 | -3.1 | -3.3 | 88.1* | 1.0 | -0.4
CCOP(=O)(OCC)c1nc(-c2cccc3ccccc23)oc1NCc1ccc(OC)cc1 | -0.4 | -1.6 | 51.5 | 0.3 | 1.1
Oc1ccccc1-c1cc(-c2ccc(F)cc2)n[nH]1 | 1.4 | -10.3 | / | 7.1 | -0.5
SMILES | UPR XBP1 act | H9c2 protect | CHOP inhibitor | UPR CHOP act | hiPSC survival
Nc1sc(-c2ccccc2)cc1-c1n[nH]c(=S)n1C1CCCCC1 | 3.9 | -8.0 | -19.6 | -1.4 | -0.3
O=C(/C=C/c1ccc(Br)cc1)NC(=S)NNC(=O)c1ccco1 | 3.9 | 17.2 | 76.5* | -0.6 | 16.8
CC(C)CCOc1cccc(OCC(=O)O)c1 | -0.9 | 1.2 | 86.3* | -1.4 | -1.4
CCN(C(=O)Cn1nc(C(=O)O)c2ccccc2c1=O)C1CCCCC1 | -1.7 | 13.9 | 15.0 | 0.2 | 3.2
N#C/C(=C(/O)COC(=O)CCCNC(=O)c1ccc(Cl)cc1)c1nc2ccccc2[nH]1 | -1.6 | -0.1 | -5.3 | 3.6 | 1.3
CC1(c2nnnn2-c2ccc3c(c2)OCCO3)CCC(=O)N1CCOc1ccccc1 (stereo not given) | / | / | / | / | 0.6
O=C(NC12CC3CC(CC(C3)C1)C2)C1CC(=O)N(c2ccc(Br)cc2)C1 (stereo not given) | -1.5 | -17.4 | 70.5* | 0.6 | 1.0
